ChEMBL document CHEMBL1121612, “Ivermectin, a new broad-spectrum antiparasitic agent” (1980)

Assays:
Assay type in all cases: functional
Ovis aries [1] = test: Activity against adult gastrointestinal helminths of experimentally infected sheep on oral administration of Ostertagia circumcincta at 0.05 mg/kg.
Ovis aries [2] = test: Activity against adult gastrointestinal helminths of experimentally infected sheep on oral administration of Trichostrongylus colubriformis at 0.05 mg/kg.
Procedure, shortened: (§1)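 Sheep were experimentally infected with benzimidazole-resistant isolates of this species among six gastrointestinal helminths and dosed orally. Efficacy against the adult worms was scored per species.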

Ovis aries [3] = test: Activity against adult gastrointestinal helminths of experimentally infected sheep on oral administration of Trichostrongylus axei at 0.05 mg/kg.
Ovis aries [4] = test: Activity against adult gastrointestinal helminths of experimentally infected sheep on oral administration of Oesophagostomum columbianum at 0.05 mg/kg.
Ovis aries [5] = test: Activity against adult gastrointestinal helminths of experimentally infected sheep on oral administration of Cooperia species at 0.05 mg/kg.
Ovis aries [6] = test: Activity against adult gastrointestinal helminths of experimentally infected sheep on oral administration of Haemonchus contortus at 0.05 mg/kg.; procedure, shortened: as §1
Ovis aries [7] = test: Activity against adult gastrointestinal helminths of experimentally infected sheep on oral administration of Oesophagostomum columbianum at 0.1 mg/kg.
Procedure, shortened: (§2)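 Sheep were given the compound orally, each at one dose, with concurrent experimental infections of six adult gastrointestinal nematode species. Efficacy against adult worms was recorded as a categorical score for each species.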

Ovis aries [8] = test: Activity against adult gastrointestinal helminths of experimentally infected sheep on oral administration of Ostertagia circumcincta at 0.1 mg/kg.; procedure, shortened: as §2
Ovis aries [9] = test: Activity against adult gastrointestinal helminths of experimentally infected sheep on oral administration of Trichostrongylus colubriformis at 0.1 mg/kg.
Procedure, shortened: (§3)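 Sheep were given the compound orally, each at one dose, with experimental infections of six gastrointestinal nematode species. The Haemonchus contortus and Trichostrongylus colubriformis strains were benzimidazole-resistant. Efficacy against adult worms was recorded as a categorical score.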

Ovis aries [10] = test: Activity against adult gastrointestinal helminths of experimentally infected sheep on oral administration of Trichostrongylus axei at 0.1 mg/kg.; procedure, shortened: as §2
Ovis aries [11] = test: Activity against adult gastrointestinal helminths of experimentally infected sheep on oral administration of Cooperia species at 0.1 mg/kg.; procedure, shortened: as §2
Ovis aries [12] = test: Activity against adult gastrointestinal helminths of experimentally infected sheep on oral administration of Haemonchus contortus at 0.1 mg/kg.; procedure, shortened: as §3
Ovis aries [13] = test: Activity against adult gastrointestinal helminths of experimentally infected sheep on oral administration of Oesophagostomum columbianum at 0.2 mg/kg.; procedure, shortened: as §2
Ovis aries [14] = test: Activity against adult gastrointestinal helminths of experimentally infected sheep on oral administration of Ostertagia circumcincta at 0.2 mg/kg.; procedure, shortened: as §2
Ovis aries [15] = test: Activity against adult gastrointestinal helminths of experimentally infected sheep on oral administration of Trichostrongylus colubriformis at 0.2 mg/kg.; procedure, shortened: as §3
Ovis aries [16] = test: Activity against adult gastrointestinal helminths of experimentally infected sheep on oral administration of Trichostrongylus axei at 0.2 mg/kg.; procedure, shortened: as §2
Ovis aries [17] = test: Activity against adult gastrointestinal helminths of experimentally infected sheep on oral administration of Haemonchus contortus at 0.2 mg/kg.; procedure, shortened: as §3
Ovis aries [18] = test: Activity against adult gastrointestinal helminths of experimentally infected sheep on oral administration of Cooperia species at 0.2 mg/kg.; procedure, shortened: as §2
Ovis aries [19] = test: Activity against adult gastrointestinal helminths of experimentally infected sheep on oral administration of Oesophagostomum columbianum at 0.3 mg/kg.; procedure, shortened: as §2
Ovis aries [20] = test: Activity against adult gastrointestinal helminths of experimentally infected sheep on oral administration of Ostertagia circumcincta at 0.3 mg/kg; 75-90; procedure, shortened: as §2
Ovis aries [21] = test: Activity against adult gastrointestinal helminths of experimentally infected sheep on oral administration of Trichostrongylus colubriformis at 0.3 mg/kg; 50-74; procedure, shortened: as §3
Ovis aries [22] = test: Activity against adult gastrointestinal helminths of experimentally infected sheep on oral administration of Trichostrongylus axei at 0.3 mg/kg.; procedure, shortened: as §2
Ovis aries [23] = test: Activity against adult gastrointestinal helminths of experimentally infected sheep on oral administration of Haemonchus contortus at 0.3 mg/kg.; procedure, shortened: as §3
Ovis aries [24] = test: Activity against adult gastrointestinal helminths of experimentally infected sheep on oral administration of Cooperia species at 0.3 mg/kg.; procedure, shortened: as §2
Ovis aries [25] = test: Activity against adult gastrointestinal helminths of experimentally infected sheep on oral administration of Trichostrongylus axei at 0.2 mg/kg; 50-74; procedure, shortened: as §2
Ovis aries [26] = test: Activity against adult gastrointestinal helminths of experimentally infected sheep on oral administration of Trichostrongylus axei at 3.0 mg/kg.; procedure, shortened: as §2
Ovis aries [27] = test: Activity against adult gastrointestinal helminths of experimentally infected sheep on oral administration of Oesophagostomum columbianum at 3.0 mg/kg.; procedure, shortened: as §2
Ovis aries [28] = test: Activity against adult gastrointestinal helminths of experimentally infected sheep on oral administration of Ostertagia circumcincta at 3.0 mg/kg; 75-90; procedure, shortened: as §2
Ovis aries [29] = test: Activity against adult gastrointestinal helminths of experimentally infected sheep on oral administration of Trichostrongylus colubriformis at 3.0 mg/kg.; procedure, shortened: as §3
Ovis aries [30] = test: Activity against adult gastrointestinal helminths of experimentally infected sheep on oral administration of Haemonchus contortus at 3.0 mg/kg; 50-74; procedure, shortened: as §3
Ovis aries [31] = test: Activity against adult gastrointestinal helminths of experimentally infected sheep on oral administration of Cooperia species at 3.0 mg/kg; 50-74; procedure, shortened: as §2
Ovis aries [32] = test: Activity against adult gastrointestinal helminths of experimentally infected sheep on oral administration of Ostertagia circumcincta at 0.1 mg/kg; 75-90; procedure, shortened: as §2
Ovis aries [33] = test: Activity against adult gastrointestinal helminths of experimentally infected sheep on oral administration of Haemonchus contortus at 0.1 mg/kg; 75-90; procedure, shortened: as §3
Ovis aries [34] = test: Activity against adult gastrointestinal helminths of experimentally infected sheep on oral administration of Cooperia species at 0.1 mg/kg; 75-90; procedure, shortened: as §2
Ovis aries [35] = test: Activity against adult gastrointestinal helminths of experimentally infected sheep on oral administration of Oesophagostomum columbianum at 0.15 mg/kg.; procedure, shortened: as §2
Ovis aries [36] = test: Activity against adult gastrointestinal helminths of experimentally infected sheep on oral administration of Ostertagia circumcincta at 0.15 mg/kg; 75-90; procedure, shortened: as §2
Ovis aries [37] = test: Activity against adult gastrointestinal helminths of experimentally infected sheep on oral administration of Trichostrongylus colubriformis at 0.15 mg/kg.; procedure, shortened: as §3
Ovis aries [38] = test: Activity against adult gastrointestinal helminths of experimentally infected sheep on oral administration of Trichostrongylus axei at 0.15 mg/kg.; procedure, shortened: as §2
Ovis aries [39] = test: Activity against adult gastrointestinal helminths of experimentally infected sheep on oral administration of Haemonchus contortus at 0.15 mg/kg 75-90; procedure, shortened: as §3
Ovis aries [40] = test: Activity against adult gastrointestinal helminths of experimentally infected sheep on oral administration of Cooperia species at 0.15 mg/kg.; procedure, shortened: as §2
Ovis aries [41] = test: Activity against adult gastrointestinal helminths of experimentally infected sheep on oral administration of Ostertagia circumcincta at 0.3 mg/kg.; procedure, shortened: as §2
Ovis aries [42] = test: Activity against adult gastrointestinal helminths of experimentally infected sheep on oral administration of Trichostrongylus colubriformis at 0.3 mg/kg.; procedure, shortened: as §3
Ovis aries [43] = test: Activity against adult gastrointestinal helminths of experimentally infected sheep on oral administration of Cooperia species at 0.3 mg/kg; 75-90; procedure, shortened: as §2

## CC[C@H](C)[C@H]1O[C@]2(C=C[C@@H]1C)C[C@@H]1C[C@@H](C/C=C(\C)[C@@H](O[C@H]3C[C@H](OC)[C@@H](O[C@H]4C[C@H](OC)[C@@H](O)[C@H](C)O4)[C@H](C)O3)[C@@H](C)/C=C/C=C3\CO[C@@H]4[C@H](O)C(C)=C[C@@H](C(=O)O1)[C@]34O)O2 [ABAMECTIN COMPONENT B1A]
Ovis aries [1]
  Efficacy: >90%
Ovis aries [2]
  Efficacy: >90%
Ovis aries [3]
  Efficacy: >90%
Ovis aries [4]
  Efficacy: >90%
Ovis aries [5]
  Efficacy: >90%
Ovis aries [6]
  Efficacy: >90%

## CC[C@H](C)[C@H]1O[C@]2(CC(O)[C@@H]1C)C[C@@H]1C[C@@H](C/C=C(\C)[C@@H](OC3CC(OC)C(OC4CC(OC)C(O)C(C)O4)C(C)O3)[C@@H](C)/C=C/C=C3\CO[C@@H]4[C@H](OC)C(C)=C[C@@H](C(=O)O1)[C@]34O)O2 (stereo not given in full) [AVERMECTIN A2]
Ovis aries [7]
  Efficacy: >90%
Ovis aries [8]
  Efficacy: >90%
Ovis aries [9]
  Efficacy: >90%
Ovis aries [10]
  Efficacy: >90%
Ovis aries [11]
  Efficacy: <50%
Ovis aries [12]
  Efficacy: >90%

## COC1CC(O[C@@H]2/C(C)=C/C[C@@H]3C[C@@H](C[C@]4(CC(O)[C@H](C)[C@@H](C(C)C)O4)O3)OC(=O)[C@@H]3C=C(C)[C@@H](O)[C@H]4OC/C(=C\C=C\[C@@H]2C)[C@]43O)OC(C)C1O (stereo not given in full) [AVERMECTIN B2 MONOSACCHARIDE]
Ovis aries [13]
  Efficacy: >90%
Ovis aries [14]
  Efficacy: 50%
Ovis aries [15]
  Efficacy: >90%
Ovis aries [16]
  Efficacy: >90%
Ovis aries [17]
  Efficacy: 50%
Ovis aries [18]
  Efficacy: >90%

## CC[C@H](C)[C@H]1O[C@]2(CC[C@@H]1C)C[C@@H]1C[C@@H](C/C=C(\C)[C@@H](O[C@H]3C[C@H](OC)[C@@H](O[C@H]4C[C@H](OC)[C@@H](O)[C@H](C)O4)[C@H](C)O3)[C@@H](C)/C=C/C=C3\CO[C@@H]4[C@H](OC)C(C)=C[C@@H](C(=O)O1)[C@]34O)O2
Ovis aries [19]
  Efficacy: >90%
Ovis aries [20]
  Efficacy: 75%
Ovis aries [21]
  Efficacy: 50%
Ovis aries [22]
  Efficacy: <50%
Ovis aries [23]
  Efficacy: >90%
Ovis aries [24]
  Efficacy: <50%

## CO[C@H]1C[C@H](O[C@H]2[C@H](C)O[C@@H](O[C@@H]3/C(C)=C/C[C@@H]4C[C@@H](C[C@]5(CC[C@H](C)[C@@H](C(C)C)O5)O4)OC(=O)[C@@H]4CC(C)[C@@H](O)[C@H]5OC/C(=C\C=C\[C@@H]3C)[C@]54O)C[C@@H]2OC)O[C@@H](C)[C@@H]1O (stereo not given in full)
Ovis aries [13]
  Efficacy: >90%
Ovis aries [14]
  Efficacy: <50%
Ovis aries [15]
  Efficacy: <50%
Ovis aries [25]
  Efficacy: 50%
Ovis aries [17]
  Efficacy: <50%
Ovis aries [18]
  Efficacy: <50%

## COC1CC(OC2C(C)OC(O[C@@H]3/C(C)=C/C[C@@H]4C[C@@H](C[C@]5(CC(O)[C@H](C)[C@@H](C(C)C)O5)O4)OC(=O)[C@@H]4C=C(C)[C@@H](O)[C@H]5OC/C(=C\C=C\[C@@H]3C)[C@]54O)CC2OC)OC(C)C1O (stereo not given in full) [AVERMECTIN B2]
Ovis aries [7]
  Efficacy: >90%
Ovis aries [8]
  Efficacy: >90%
Ovis aries [9]
  Efficacy: >90%
Ovis aries [10]
  Efficacy: >90%
Ovis aries [11]
  Efficacy: >90%
Ovis aries [12]
  Efficacy: <50%

## CC1=C[C@H]2C(=O)O[C@H]3C[C@@H](C/C=C(\C)[C@@H](O)[C@@H](C)/C=C/C=C4\CO[C@H]([C@@H]1O)[C@@]42O)O[C@@]1(CC[C@H](C)[C@@H](C(C)C)O1)C3
Ovis aries [26]
  Efficacy: >90%
Ovis aries [27]
  Efficacy: >90%
Ovis aries [28]
  Efficacy: 75%
Ovis aries [29]
  Efficacy: >90%
Ovis aries [30]
  Efficacy: 50%
Ovis aries [31]
  Efficacy: 50%

## CC[C@H](C)[C@H]1O[C@]2(C=C[C@@H]1C)C[C@@H]1C[C@@H](C/C=C(\C)[C@@H](OC3CC(OC)C(OC4CC(OC)C(O)C(C)O4)C(C)O3)[C@@H](C)/C=C/C=C3\CO[C@@H]4[C@H](OC)C(C)=C[C@@H](C(=O)O1)[C@]34O)O2 (stereo not given in full) [AVERMECTIN A1]
Ovis aries [7]
  Efficacy: <50%
Ovis aries [32]
  Efficacy: 75%
Ovis aries [9]
  Efficacy: <50%
Ovis aries [10]
  Efficacy: <50%
Ovis aries [33]
  Efficacy: 75%
Ovis aries [34]
  Efficacy: 75%

## COC1CC(O[C@@H]2/C(C)=C/C[C@@H]3C[C@@H](C[C@]4(C=C[C@H](C)[C@@H](C(C)C)O4)O3)OC(=O)[C@@H]3C=C(C)[C@@H](O)[C@H]4OC/C(=C\C=C\[C@@H]2C)[C@]43O)OC(C)C1O (stereo not given in full) [AVERMECTIN B1 MONOSACCHARIDE]
Ovis aries [35]
  Efficacy: <50%
Ovis aries [36]
  Efficacy: 75%
Ovis aries [37]
  Efficacy: >90%
Ovis aries [38]
  Efficacy: >90%
Ovis aries [39]
  Efficacy: 75%
Ovis aries [40]
  Efficacy: >90%

## CO[C@H]1C[C@H](O[C@@H]2/C(C)=C/C[C@@H]3C[C@@H](C[C@]4(CC[C@H](C)[C@@H](C(C)C)O4)O3)OC(=O)[C@@H]3C=C(C)[C@@H](O)[C@H]4OC/C(=C\C=C\[C@@H]2C)[C@]43O)O[C@@H](C)[C@@H]1O
Ovis aries [19]
  Efficacy: >90%
Ovis aries [41]
  Efficacy: >90%
Ovis aries [42]
  Efficacy: >90%
Ovis aries [22]
  Efficacy: >90%
Ovis aries [23]
  Efficacy: >90%
Ovis aries [43]
  Efficacy: 75%
